Experimental data taken from ChEMBL document CHEMBL4152233, “Design, synthesis and anthelmintic activity of 7-keto-sempervirol analogues” (Eur J Med Chem, 2018).
Active and inactive are the calls of the source.

What was measured:
[1] = Cytotoxicity against human HepG2 cells after 24 hrs by MTT assay; assay type: cell-based
Summary of the method: (§1)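 Cells were grown to about 80% confluence (HepG2 in BME, MDBK in EMEM, each with 10% FBS). They were seeded at 2.5 x10^4 per well and rested 24 hr, then exposed 24 hr to compound at 100–0.01 µM (1.25% DMSO). Controls were DMSO and 1% Triton X-100. Viability was read by MTT, and CC50 came from dose-response curves run in triplicate.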

Schistosoma mansoni [2] = assay: Antischistosomal activity against schistosomula of Schistosoma mansoni assessed as effect on parasite phenotype by throughput high content image analysis; assay type: functional, organism-based
Summary of the method: (§2)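 Puerto Rican (NMRI) strain cercariae were mechanically transformed to schistosomula. About 120 larvae were co-cultured with compound for 72 hr at 37 °C, 5% CO2, at 0.625% DMSO final. Controls were DMSO and auranofin. Motility and phenotype were scored by automated image analysis, with a hit threshold of ≤-0.15 (phenotype) and ≤-0.35 (motility) in ≥70% of larvae. Runs were in duplicate, and IC50 was estimated from dose-response curves.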

[3] = Cytotoxicity against MDBK cells after 24 hrs by MTT assay; assay type: cell-based, Bos taurus; details: cattle; summary of the method: as §1
Schistosoma mansoni [4] = assay: Antischistosomal activity against schistosomula of Schistosoma mansoni assessed as effect on parasite motility by throughput high content image analysis; assay type: functional, organism-based; summary of the method: as §2
[5] = Selectivity index, ratio of IC50 for MDBK cells to IC50 for antischistosomal activity against schistosomula of Schistosoma mansoni assessed as effect on parasite phenotype; assay type: toxicity; details: cattle, read-out: Ratio IC50
Summary of the method: (§3)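 Selectivity index was calculated as the CC50 from the HepG2 or MDBK MTT assay divided by the schistosomula phenotype or motility IC50 from the 72 hr image-based screen.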

[6] = Selectivity index, ratio of IC50 for MDBK cells to IC50 for antischistosomal activity against schistosomula of Schistosoma mansoni assessed as effect on parasite motility; assay type: toxicity; details: cattle, read-out: Ratio IC50; summary of the method: as §3
Schistosoma mansoni [7] = assay: Antischistosomal activity against schistosomula of Schistosoma mansoni at 25 uM by throughput high content image analysis; assay type: functional, organism-based; summary of the method: as §2
Schistosoma mansoni [8] = assay: Antischistosomal activity against adult stage of Schistosoma mansoni assessed as effect on parasite motility after 72 hrs by microscopic method; assay type: functional, organism-based
Summary of the method: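 Mice were infected percutaneously with 200 cercariae, and adults were recovered by portal perfusion at seven weeks. Three worm pairs per well in modified DMEM with 10% FCS were given compound at 50, 25, 12.5 and 6.25 µM final (0.3% DMSO) for 72 hr at 37 °C, 5% CO2. Controls were DMSO and auranofin. Worms were scored manually by microscopy at 24, 48 and 72 hr. Experiments were run in duplicate.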

[9] = Selectivity index, ratio of IC50 for human HepG2 cells to IC50 for antischistosomal activity against schistosomula of Schistosoma mansoni assessed as effect on parasite motility; assay type: toxicity; details: read-out: Ratio IC50; summary of the method: as §3
[10] = Selectivity index, ratio of IC50 for human HepG2 cells to IC50 for antischistosomal activity against schistosomula of Schistosoma mansoni assessed as effect on parasite phenotype; assay type: toxicity; details: read-out: Ratio IC50; summary of the method: as §3
[11] = Selectivity index, ratio of IC50 for MDBK cells to IC50 for newly excysted juveline stage of Fasciola hepatica Italian assessed as effect on parasite motility; assay type: toxicity; details: cattle, read-out: Ratio IC50
Summary of the method: (§4)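 Selectivity index was calculated as the CC50 from the HepG2 or MDBK MTT assay divided by the F. hepatica NEJ phenotype or motility IC50 from the 72 hr manual scoring assay.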

[12] = Selectivity index, ratio of IC50 for MDBK cells to IC50 for newly excysted juveline stage of Fasciola hepatica Italian assessed as effect on parasite phenotype; assay type: toxicity; details: cattle, read-out: Ratio IC50; summary of the method: as §4
Fasciola hepatica [13] = assay: Antifasciola activity against newly excysted juveline stage of Fasciola hepatica Italian assessed as effect on parasite motility after 72 hrs; assay type: functional, organism-based
Summary of the method: (§5)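 NEJs came from Italian-strain metacercariae, excysted either by pepsin/HCl or by needle rupture, then 1 hr in sodium tauroglycocholate. They were plated at 25 per well in RPMI-1640 with 1% FCS. Screening was at 25 and 12.5 µM, then titration from 10 to 0.625 µM (0.16% DMSO). Controls were DMSO and 10 µM triclabendazole. Motility and phenotype were scored at 72 hr, with IC50 from dose-response curves.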

Fasciola hepatica [14] = assay: Antifasciola activity against newly excysted juveline stage of Fasciola hepatica Italian assessed as effect on parasite phenotype after 72 hrs; assay type: functional, organism-based; summary of the method: as §5
[15] = Selectivity index, ratio of IC50 for human HepG2 cells to IC50 for newly excysted juveline stage of Fasciola hepatica Italian assessed as effect on parasite phenotype; assay type: toxicity; details: read-out: Ratio IC50; summary of the method: as §4
[16] = Selectivity index, ratio of IC50 for human HepG2 cells to IC50 for newly excysted juveline stage of Fasciola hepatica Italian assessed as effect on parasite motility; assay type: toxicity; details: read-out: Ratio IC50; summary of the method: as §4
Fasciola hepatica [17] = assay: Antifasciola activity against adult stage of Fasciola hepatica Italian assessed as effect on parasite motility after 72 hrs; assay type: functional, organism-based
Fasciola hepatica [18] = assay: Antifasciola activity against immature stage of Fasciola hepatica Italian assessed as effect on parasite motility after 72 hrs; assay type: functional, organism-based

Structure (SMILES) | IC50 (Schistosoma mansoni [2]) | IC50 (Schistosoma mansoni [4]) | CC50 at 24 h [1] | CC50 at 24 h [3] | other results
COc1ccc2c(c1)[C@@]1(C)CCCC(C)(C)[C@@H]1CC2 (relative stereo) | 44.1 µM | 26.6 µM | > 100 µM | > 100 µM | 
COc1cccc(CC/C=C(\C)CCC=C(C)C)c1 | 43.9 µM | 27.1 µM | > 100 µM | > 100 µM | 
CC(C)=CCC/C(C)=C/CCc1ccccc1 | 43.8 µM | 43.8 µM | > 100 µM | > 100 µM | 
CC1=C(C(=O)Cc2ccccc2)C(C)(C)CCC1 | 43.8 µM | 26 µM | > 100 µM | > 100 µM | 
COc1cc(CC(O)C2=C(C)CCCC2(C)C)cc(OC)c1OC (centres undefined) | 43.8 µM | 43.6 µM | > 100 µM | > 100 µM | 
COc1cc(CC(=O)C2=C(C)CCCC2(C)C)cc(OC)c1OC | 43.7 µM | 27.2 µM | > 100 µM | > 100 µM | 
COc1ccc(CC(O)C2=C(C)CCCC2(C)C)cc1 (centres undefined) | 42.5 µM | 26.4 µM | > 100 µM | > 100 µM | 
COc1cccc(CC(=O)C2=C(C)CCCC2(C)C)c1 | 41.4 µM | 28.1 µM | > 100 µM | > 100 µM | 
CC1=C(C(O)Cc2ccccc2)C(C)(C)CCC1 (centres undefined) | 43.6 µM | 21.5 µM | > 100 µM | > 100 µM | 
COc1ccc2c(c1)[C@@]1(C)CCCC(C)(C)[C@H]1C(=O)C2=O (relative stereo) | 43.7 µM | 26.5 µM | > 100 µM | > 100 µM | 
COc1ccc2c(c1)CC[C@H]1C(C)(C)CCC[C@]21C (relative stereo) | 43.4 µM | 27.9 µM | 89 µM | > 100 µM | selectivity ratio [9]: 3.3; selectivity ratio [10]: 2.1

Further lines, with some results ahead:

IC50 (Schistosoma mansoni [2]) | IC50 (Schistosoma mansoni [4]) | Structure (SMILES) | CC50 at 24 h [1] | CC50 at 24 h [3] | other results
39.4 µM | 40.1 µM | COc1ccc(CC/C=C(\C)CCC=C(C)C)cc1 | > 100 µM | > 100 µM | 
25.3 µM | 19.1 µM | COc1ccc(CC(=O)C2=C(C)CCCC2(C)C)cc1 | > 100 µM | 91.1 µM | selectivity ratio [5]: 3.6; selectivity ratio [6]: 4.8; Activity (Schistosoma mansoni [7]): Active; IC50 (Schistosoma mansoni [8]): > 50 µM
22.9 µM | 6.4 µM | COc1ccc2c(c1)C(=O)C(=O)[C@@H]1C(C)(C)CCC[C@]21C (relative stereo) | 84.9 µM | > 100 µM | selectivity ratio [9]: 13.2; Activity (Schistosoma mansoni [7]): Active; IC50 (Schistosoma mansoni [8]): > 50 µM; selectivity ratio [10]: 3.7
28.6 µM | 17.6 µM | COc1ccc2c(c1)C(=O)C[C@H]1C(C)(C)CCC[C@]21C (relative stereo) | > 100 µM | > 100 µM | 
28 µM | 21.9 µM | CC1(C)CCC[C@]2(C)c3ccc(O)cc3C(=O)C[C@@H]12 (relative stereo) | 65.1 µM | > 100 µM | selectivity ratio [9]: 3; selectivity ratio [10]: 2.3
25 µM | 13 µM | CC1(C)CCC[C@]2(C)c3ccccc3C(=O)C(=O)[C@H]12 (relative stereo) | > 100 µM | > 100 µM | Activity (Schistosoma mansoni [7]): Active; IC50 (Schistosoma mansoni [8]): > 50 µM
21.9 µM | 26.2 µM | CC(C)c1cc2c(cc1O)C(=O)C[C@H]1C(C)(C)CCC[C@]21C | 80 µM | 63.8 µM | selectivity ratio [11]: 4.9; selectivity ratio [12]: 3.8; IC50 (Fasciola hepatica [13]): 13.1 µM; selectivity ratio [5]: 2.9; selectivity ratio [6]: 2.4; selectivity ratio [9]: 3.1; IC50 (Fasciola hepatica [14]): 16.8 µM; selectivity ratio [15]: 4.8; selectivity ratio [16]: 6.1; selectivity ratio [10]: 3.7
14.2 µM | 10.3 µM | COc1ccc2c(c1)[C@@]1(C)CCCC(C)(C)[C@@H]1CC2=O (relative stereo) | 33.1 µM | 70.6 µM | selectivity ratio [11]: 8.3; selectivity ratio [12]: 7.1; IC50 (Fasciola hepatica [13]): 8.4 µM; selectivity ratio [5]: 5; selectivity ratio [6]: 6.9; IC50 (Fasciola hepatica [17]): 39.9 µM; selectivity ratio [9]: 3.2; IC50 (Fasciola hepatica [14]): 9.9 µM; Activity (Schistosoma mansoni [7]): Active; selectivity ratio [15]: 3.3; IC50 (Schistosoma mansoni [8]): > 50 µM; selectivity ratio [16]: 3.9; IC50 (Fasciola hepatica [18]): 14.6 µM; selectivity ratio [10]: 2.3
39.9 µM | 23.5 µM | COc1cccc(CC(O)C2=C(C)CCCC2(C)C)c1 (centres undefined) | > 100 µM | > 100 µM | 
39.9 µM | 27.3 µM | CC1=C(C(O)Cc2ccc(C(C)C)cc2)C(C)(C)CCC1 (centres undefined) | > 100 µM | > 100 µM | 
25.4 µM | 18.2 µM | CC1=C(C(=O)Cc2ccc(C(C)C)cc2)C(C)(C)CCC1 | 71.7 µM | > 100 µM | selectivity ratio [9]: 3.9; Activity (Schistosoma mansoni [7]): Active; IC50 (Schistosoma mansoni [8]): > 50 µM; selectivity ratio [10]: 2.8
40.2 µM | 25.6 µM | CC1=C(C(O)Cc2ccc(C(C)(C)C)cc2)C(C)(C)CCC1 (centres undefined) | > 100 µM | > 100 µM | 
28 µM | 18.9 µM | CC1=C(C(=O)Cc2ccc(C(C)(C)C)cc2)C(C)(C)CCC1 | > 100 µM | > 100 µM | 
39.5 µM | 14.7 µM | CC1(C)CCC[C@]2(C)c3ccccc3C(=O)C[C@@H]12 (relative stereo) | 84.2 µM | > 100 µM | selectivity ratio [9]: 5.7; selectivity ratio [10]: 2.1
